Laboratory results taken from ChEMBL document CHEMBL4715734, “Discovery of the Potent and Selective M1 PAM-Agonist N-[(3R,4S)-3-Hydroxytetrahydro-2H-pyran-4-yl]-5-methyl-4-[4-(1,3-thiazol-4-yl)benzyl]pyridine-2-carboxamide (PF-06767832): Evaluation of Efficacy and Cholinergic Side Effects” (J Med Chem, 2016).
In brackets after ≈: the same amount, converted by molar mass. Activity calls are given as the source filed them. No cut-off for these calls is given here.

Key:
[1] = Unbound brain concentration in scopolamine-induced Wistar rat model at 0.1 mg/kg, po measured after 1 hr; type: ADME, organism-based; conditions: in vivo
[2] = fCmax in rat at 30 mg/kg, po administered for 14 days; type: ADME, organism-based; conditions: in vivo, 336 h, time 14 day
In short: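 2-week repeat oral dosing in rats, 0.5% methylcellulose formulation; N=4/sex/dose; doses 3, 10, 30 (males)/15 (females) mg/kg; unbound exposures reported per dose and sex.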

[3] = Toxicity in male Beagle dog assessed as decrease in QTc interval at 3 mg/kg, po administered as single dose observed upto 9 hrs post last dose by telemetry; type: organism-based, Canis lupus familiaris; conditions: in vivo
In short: (§1)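 Crossover telemetry study in dogs at three oral doses (0.3, 1 and 3 mg/kg), N=4. Endpoints were blood pressure, maximum systolic left ventricular pressure, LV +dP/dt max, activity, heart rate, and RR, QT and QTc intervals, followed up to 9 h post dose.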

[4] = Toxicity in dog assessed as induction of soft stool at 45 mg/kg, po using spray-dried dispersion formulation measured after 45 mins; type: organism-based, Canis lupus familiaris; conditions: in vivo, 0.75 h
[5] = Toxicity in male Beagle dog assessed as decrease in RR interval at 3 mg/kg, po administered as single dose observed upto 9 hrs post last dose by telemetry; type: organism-based, Canis lupus familiaris; conditions: in vivo; in short: as §1
[6] = biological target: T1, Muscarinic acetylcholine receptor M4 (Homo sapiens, UniProt P08173); assay: Agonist activity at human recombinant muscarinic M4 receptor stably expressed in HEK cells assessed as increase in cAMP accumulation up to 10 uM measured after 10 mins by GloSensor cAMP Assay; type: cell-based
T1 sequence (P08173 whole entry): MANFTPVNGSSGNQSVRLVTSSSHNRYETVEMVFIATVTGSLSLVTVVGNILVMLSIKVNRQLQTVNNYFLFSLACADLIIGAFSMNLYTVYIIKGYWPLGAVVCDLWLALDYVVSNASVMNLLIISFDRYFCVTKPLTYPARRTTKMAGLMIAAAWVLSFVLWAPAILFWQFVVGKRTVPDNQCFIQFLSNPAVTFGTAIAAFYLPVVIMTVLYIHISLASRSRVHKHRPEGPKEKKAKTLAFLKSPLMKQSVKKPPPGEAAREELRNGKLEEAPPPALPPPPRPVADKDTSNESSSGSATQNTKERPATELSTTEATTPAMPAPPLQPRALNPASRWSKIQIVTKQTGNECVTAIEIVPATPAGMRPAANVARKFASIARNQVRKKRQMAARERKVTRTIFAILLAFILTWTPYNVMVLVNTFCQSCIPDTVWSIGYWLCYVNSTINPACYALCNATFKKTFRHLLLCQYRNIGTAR

[7] = Toxicity in dog assessed as induction of watery feces at 5 mg/kg, po using spray-dried dispersion formulation; type: organism-based, Canis lupus familiaris; conditions: in vivo
[8] = Intrinsic clearance in human liver microsome; type: ADME; conditions: liver microsomes, read-out: CLH
[9] = Unbound plasma concentration in […] in Sprague-Dawley rat model at 3.2 mg/kg, sc measured after 1.67 hrs; type: ADME, organism-based; conditions: in vivo
In short: (§2)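 Randomly selected animals (N=2/dose) at the end of the rat PPI study, T = 1.67 h. Dosed subcutaneously as a suspension in 0.5% methylcellulose in water. Plasma and brain concentrations were averaged.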

Mus musculus = assay: Reversal of amphetamine-induced hyperlocomotion in C57BL/6J mouse at 1 mg/kg, sc incubated for 30 mins followed by addition of amphetamine measured after 90 mins; type: functional, organism-based; conditions: time 120.0 min
In short: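 The compound was given sc as a solution in 5/15/80 DMSO/Solutol/water, and amphetamine-induced locomotor activity was compared with vehicle. Plasma and brain exposure came from a satellite group (N=2/dose) sampled at 1 h after the same dosing.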

[10] = biological target: T2, Muscarinic acetylcholine receptor M1 (Homo sapiens) (UniProt P11229); assay: Binding affinity to muscarinic M1 receptor (unknown origin) assessed as recruitment of beta-arrestin by Path Hunter assay; type: cell-based; conditions: CHO, filed as positive allosteric modulator
T2 sequence (whole entry): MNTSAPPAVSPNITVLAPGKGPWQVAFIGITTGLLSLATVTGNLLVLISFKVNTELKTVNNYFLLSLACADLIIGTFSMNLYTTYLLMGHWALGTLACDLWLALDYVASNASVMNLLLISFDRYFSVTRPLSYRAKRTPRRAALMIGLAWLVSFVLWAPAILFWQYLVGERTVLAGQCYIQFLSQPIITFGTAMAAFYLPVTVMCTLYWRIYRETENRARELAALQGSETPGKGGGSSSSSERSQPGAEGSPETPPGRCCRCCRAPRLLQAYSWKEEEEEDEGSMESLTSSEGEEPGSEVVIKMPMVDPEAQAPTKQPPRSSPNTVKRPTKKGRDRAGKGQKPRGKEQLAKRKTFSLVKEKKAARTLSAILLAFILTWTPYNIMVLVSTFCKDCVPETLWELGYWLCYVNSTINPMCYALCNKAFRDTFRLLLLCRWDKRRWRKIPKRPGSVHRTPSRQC

[11] = Unbound brain concentration in […] in Sprague-Dawley rat model at 1 mg/kg, sc measured after 1.67 hrs; type: ADME, organism-based; conditions: in vivo; in short: as §2
[12] = Thermodynamic solubility of compound at pH 6.5; type: physicochemical; conditions: buffer, read-out: Therm_solubility
[13] = biological target: T3, Muscarinic acetylcholine receptor M2 (Homo sapiens, UniProt P08172); assay: Agonist activity at human recombinant muscarinic M2 receptor stably expressed in HEK cells assessed as increase in cAMP accumulation up to 10 uM measured after 10 mins by GloSensor cAMP Assay; type: cell-based
T3 sequence (P08172 whole entry): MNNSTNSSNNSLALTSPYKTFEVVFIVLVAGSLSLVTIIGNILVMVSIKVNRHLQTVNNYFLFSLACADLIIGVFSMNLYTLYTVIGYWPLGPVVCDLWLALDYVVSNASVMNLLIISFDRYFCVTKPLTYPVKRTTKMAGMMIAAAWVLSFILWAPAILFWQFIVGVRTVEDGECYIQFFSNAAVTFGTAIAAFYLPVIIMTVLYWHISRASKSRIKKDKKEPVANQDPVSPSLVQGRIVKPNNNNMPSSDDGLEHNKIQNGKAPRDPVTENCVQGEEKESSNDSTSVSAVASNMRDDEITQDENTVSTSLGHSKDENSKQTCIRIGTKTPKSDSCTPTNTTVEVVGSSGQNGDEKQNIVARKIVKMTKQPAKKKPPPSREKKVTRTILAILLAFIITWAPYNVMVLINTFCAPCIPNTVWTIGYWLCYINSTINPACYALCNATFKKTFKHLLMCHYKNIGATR

[14] = biological target: T4, Muscarinic acetylcholine receptor M1 (Homo sapiens, UniProt P11229); assay: Partial agonist activity at human muscarinic M1 receptor stably expressed in CHO cells assessed as increase in intracellular calcium level measured after 10 mins by Fluo-8AM dye based FLIPR TETRA method; type: functional, cell-based
T4 sequence (P11229 whole entry): T2 sequence (whole entry)

[15] = Lipophilicity, log D of compound; type: physicochemical; conditions: octanol/water
[16] = Oral bioavailability in rat at 0.5 mg/kg; type: ADME, organism-based; conditions: in vivo
[17] = Half-life in rat at 0.5 mg/kg, po or 1 mg/kg, iv; type: ADME, organism-based; conditions: in vivo
[18] = fCmax in dog at 0.3 mg/kg, po measured after 4 hrs using spray-dried dispersion formulation; type: ADME, organism-based, Canis lupus familiaris; conditions: in vivo
In short: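 Dogs from the crossover cardiovascular telemetry study (N=4), dosed orally at 0.3, 1 and 3 mg/kg; unbound Cmax extrapolated from 4 h post-dose in-life plasma samples.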

Drug uptake(free) [1]: 0.31 nM | fCmax [2]: 1221 nM | Activity [6]: Not Active | CLint scaled [8]: < 8 mL/min/kg | Cp(f) [9]: 123 nM | Ka [10]: 20 µM | Drug uptake(free) [11]: 17.4 nM | solubility thermodynamic [12]: 2.7 µg/mL (≈ 6.59 µM) | Activity [13]: Not Active | EC50 [14]: ≥ 3.9 µM | logD [15]: 2.2 | bioavailability [16]: 112% | half-life [17]: 5.58 h | fCmax [18]: 41 nM
SMILES: Cc1cnc(C(=O)N[C@H]2CCOC[C@@H]2O)cc1Cc1ccc(-c2cscn2)cc1
Activity [3]: Toxic | Activity [4]: Toxic | Activity [5]: Toxic | Activity [7]: Toxic | Activity (Mus musculus): Active
